The test system of one series is MDA breast cancer cells. Kind of series: In vitro antitumor MTT assay, MDA. The note with it: for IC50: Homo sapiens, 24 h, read-out: IC50 MDA; for selectivity index to MDA: WISH versus MDA. The class given is cell-based, human. In outline:
(§1)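 ATCC cell lines grown in RPMI-1640 with 10% FBS, penicillin/streptomycin, at 37 °C and 5% CO2. Seeded at 1.0×10^4 cells/well for 48 h, then treated 24 h with a range of test compound concentrations. MTT (5 mg/mL solution) added for 4 h; formazan dissolved in DMSO and read at 570 nm. IC50 from percent viability; mean ± S.D. of three separate experiments.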

The test system of series [1] is Caco-2 colon cancer cells. Kind of series: In vitro antitumor MTT assay, Caco-2. As to conditions: Homo sapiens, Caco-2, 24 h, read-out: IC50 Caco-2. The class given is cell-based, human. In outline:
as §1
A general note: Tetrazolium assays rely on reduction of a dye to a coloured formazan, in cell work by metabolically active cells.

The subject of the next series is WISH normal cell line. The series can be described thus: Cytotoxic effect against normal cell line. The class given is cell-based. The note with it: read-out: IC50 WISH.
The next series relates to A549 lung cancer cells. The series can be described thus: In vitro antitumor MTT assay, A549. The class given is cell-based, human. As to conditions: for IC50: Homo sapiens, A549, 24 h, read-out: IC50 A549; for selectivity index to A549: WISH versus A549. In outline:
as §1

The target of another series is VEGFR-2 kinase (Homo sapiens, UniProt P35968). The series can be described thus: biochemical. The note with it: VEGFR-2, IC50, VEGFR-2 Kinase Assay Kit (BPS-Bioscience), luminescence.
In a further series the test system is HepG-2 hepatoma cells. Kind of series: In vitro antitumor MTT assay, HepG-2. The class given is cell-based, human. The note with it: for IC50: read-out: IC50 HepG-2, MTT, 24 h treatment, mean of three experiments; for selectivity index to HepG-2: WISH versus HepG-2. The procedure, abridged: as §1
Series [2] is described as follows: In vitro antitumor MTT assay, Caco-2. The class given is cell-based, human. As to conditions: human, Caco-2. In outline:
as §1

In general, IC50 refers to the concentration needed to halve the response being measured.

VEGFR-2 kinase, sequence (P35968 20-1356): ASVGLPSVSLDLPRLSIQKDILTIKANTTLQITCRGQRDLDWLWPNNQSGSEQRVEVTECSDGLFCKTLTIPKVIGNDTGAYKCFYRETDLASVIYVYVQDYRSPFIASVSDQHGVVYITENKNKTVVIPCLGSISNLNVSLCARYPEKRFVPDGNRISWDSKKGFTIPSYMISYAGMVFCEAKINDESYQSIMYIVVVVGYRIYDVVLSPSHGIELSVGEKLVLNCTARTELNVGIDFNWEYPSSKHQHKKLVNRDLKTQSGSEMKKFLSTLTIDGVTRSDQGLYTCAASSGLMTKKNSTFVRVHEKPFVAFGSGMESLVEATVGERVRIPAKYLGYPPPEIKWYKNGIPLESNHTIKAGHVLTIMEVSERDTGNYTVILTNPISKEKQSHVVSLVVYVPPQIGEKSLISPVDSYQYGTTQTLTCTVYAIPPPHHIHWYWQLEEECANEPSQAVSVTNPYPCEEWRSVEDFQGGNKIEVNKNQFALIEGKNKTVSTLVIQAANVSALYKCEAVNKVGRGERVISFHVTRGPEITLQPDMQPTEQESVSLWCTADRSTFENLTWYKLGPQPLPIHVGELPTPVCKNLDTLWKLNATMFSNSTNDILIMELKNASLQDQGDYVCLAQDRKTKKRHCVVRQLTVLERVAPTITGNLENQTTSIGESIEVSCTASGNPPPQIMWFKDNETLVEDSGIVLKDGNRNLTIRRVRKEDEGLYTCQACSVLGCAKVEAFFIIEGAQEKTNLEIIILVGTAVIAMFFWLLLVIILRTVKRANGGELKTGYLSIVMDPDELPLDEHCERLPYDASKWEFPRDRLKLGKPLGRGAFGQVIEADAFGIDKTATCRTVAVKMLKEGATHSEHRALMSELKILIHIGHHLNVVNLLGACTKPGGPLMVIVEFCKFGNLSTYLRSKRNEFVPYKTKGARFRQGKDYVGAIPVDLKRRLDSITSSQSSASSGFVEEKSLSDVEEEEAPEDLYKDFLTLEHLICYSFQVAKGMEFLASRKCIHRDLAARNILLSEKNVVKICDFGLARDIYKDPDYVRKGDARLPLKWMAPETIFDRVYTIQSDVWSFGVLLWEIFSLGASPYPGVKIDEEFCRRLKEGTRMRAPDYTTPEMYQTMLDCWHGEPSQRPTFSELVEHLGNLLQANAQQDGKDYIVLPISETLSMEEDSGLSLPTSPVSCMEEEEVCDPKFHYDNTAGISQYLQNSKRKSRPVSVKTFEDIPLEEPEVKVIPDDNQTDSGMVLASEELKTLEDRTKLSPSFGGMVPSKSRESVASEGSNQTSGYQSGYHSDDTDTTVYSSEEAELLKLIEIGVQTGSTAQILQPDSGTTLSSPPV

Consider `COc1ccc(NC(=O)CN2CCN(c3nc4ccccc4nc3Cl)CC2)cc1` [Compound 10b, 2-(4-(3-chloroquinoxalin-2-yl)piperazin-1-yl)-N-(4-methoxyphenyl)acetamide], for which the IC50 in the series with MDA breast cancer cells amounted to 11.6 µM; in series [1] it was 14.6 µM; in the series with WISH normal cell line, 45.7 µM; in the series with A549 lung cancer cells, 6.48 µM.
For `O=C(CN1CCN(c2nc3ccccc3nc2Cl)CC1)Nc1ccc(F)cc1` [Compound 10d, 2-(4-(3-chloroquinoxalin-2-yl)piperazin-1-yl)-N-(4-fluorophenyl)acetamide], in that order: 16.6 µM, 32.8 µM, 82.2 µM and 10.9 µM.
As for `O=C(CN1CCN(c2nc3ccccc3[nH]c2=O)CC1)Nc1ccc(F)cc1` [Compound 13d, N-(4-fluorophenyl)-2-(4-(3-oxo-3,4-dihydroquinoxalin-2-yl)piperazin-1-yl)acetamide], the IC50 stood at 0.602 ± 0.048 µM against VEGFR-2 kinase; 14.4 µM in the series with MDA breast cancer cells; 8.35 µM in the series on HepG-2 hepatoma cells; 13 µM in series [1]; 60.5 µM in the series on WISH normal cell line; 13.4 µM with A549 lung cancer cells.
Regarding `CC(=O)c1ccc(NC(=O)CN2CCN(c3nc4ccccc4[nH]c3=O)CC2)cc1` [Compound 13f, N-(4-acetylphenyl)-2-(4-(3-oxo-3,4-dihydroquinoxalin-2-yl)piperazin-1-yl)acetamide], the IC50 on VEGFR-2 kinase was found to be 0.465 ± 0.046 µM; in the series on MDA breast cancer cells, 16.4 µM; with HepG-2 hepatoma cells it was 8.4 µM; in series [1], 9.01 µM; with WISH normal cell line, 54.8 µM; in the series on A549 lung cancer cells, 11.3 µM.
Regarding `CNC(=O)c1cc(Oc2ccc(NC(=O)Nc3ccc(Cl)c(C(F)(F)F)c3)cc2)ccn1` [Sorafenib, reference compound], the half-inhibitory concentration (IC50) with MDA breast cancer cells stood at 10.8 µM; in series [1], 9.25 µM; in the series on A549 lung cancer cells it was 14.1 µM.
As for `Cc1ccc(NC(=O)CN2CCN(c3nc4ccccc4nc3Cl)CC2)cc1` [Compound 10e, 2-(4-(3-chloroquinoxalin-2-yl)piperazin-1-yl)-N-(p-tolyl)acetamide], the IC50 on VEGFR-2 kinase turned out to be 0.241 ± 0.021 µM; in the series with MDA breast cancer cells it was 14.3 µM; in series [1], 16.3 µM; in the series with WISH normal cell line, 106 µM; with A549 lung cancer cells it was 11.6 µM. Further, the “selectivity index to MDA” value with MDA breast cancer cells turned out to be 7.43. Further, the “selectivity index to HepG-2” value with HepG-2 hepatoma cells is 13.17. The selectivity ratio at 24 h in series [2] turned out to be 6.51. The “selectivity index to A549” value in the series on A549 lung cancer cells is given as 9.18.
Turning to `CC(=O)c1ccc(NC(=O)CN2CCN(c3nc4ccccc4nc3Cl)CC2)cc1` [Compound 10f, N-(4-acetylphenyl)-2-(4-(3-chloroquinoxalin-2-yl)piperazin-1-yl)acetamide], the IC50 with MDA breast cancer cells is 16.1 µM; in series [1] it was 28.4 µM; in the series with WISH normal cell line, 65.5 µM; in the series on A549 lung cancer cells, 10.3 µM.
For the compound `O=C(CN1CCN(c2nc3ccccc3[nH]c2=O)CC1)Nc1ccc(Cl)cc1` [Compound 13c, N-(4-chlorophenyl)-2-(4-(3-oxo-3,4-dihydroquinoxalin-2-yl)piperazin-1-yl)acetamide], the IC50 turned out to be 12.1 µM in the series with MDA breast cancer cells, 9.05 µM in series [1], 42.1 µM with WISH normal cell line and 12.8 µM in the series on A549 lung cancer cells.
Turning to `O=C(CN1CCN(c2nc3ccccc3[nH]c2=O)CC1)Nc1ccccc1` [Compound 13a, 2-(4-(3-oxo-3,4-dihydroquinoxalin-2-yl)piperazin-1-yl)-N-phenylacetamide], the IC50 against VEGFR-2 kinase turned out to be 0.258 ± 0.023 µM; in the series with MDA breast cancer cells, 17.9 µM; in series [1], 13.2 µM; in the series on WISH normal cell line it was 106 µM; with A549 lung cancer cells, 11.2 µM.
Take `O=C(CN1CCN(c2nc3ccccc3nc2Cl)CC1)Nc1ccc(Cl)cc1` [Compound 10c, N-(4-chlorophenyl)-2-(4-(3-chloroquinoxalin-2-yl)piperazin-1-yl)acetamide]: the half-inhibitory concentration (IC50) in the series with MDA breast cancer cells came out at 11.3 µM; in series [1], 9.42 µM; in the series on WISH normal cell line, 48 µM; with A549 lung cancer cells, 9.57 µM.
For `O=C(CN1CCN(c2nc3ccccc3[nH]c2=O)CC1)NCc1ccccc1` [Compound 14, N-benzyl-2-(4-(3-oxo-3,4-dihydroquinoxalin-2-yl)piperazin-1-yl)acetamide], in that order: 20 µM, 16.6 µM, 35.7 µM and 14.7 µM.
In the case of `O=C(CN1CCN(c2nc3ccccc3[nH]c2=O)CC1)Nc1ccc([N+](=O)[O-])cc1` [Compound 13g, N-(4-nitrophenyl)-2-(4-(3-oxo-3,4-dihydroquinoxalin-2-yl)piperazin-1-yl)acetamide], the IC50 was found to be 24.6 µM in the series on MDA breast cancer cells, 19.4 µM in series [1], 38.6 µM with WISH normal cell line and 10.5 µM with A549 lung cancer cells.
For `O=C(CN1CCN(c2nc3ccccc3nc2Cl)CC1)Nc1ccccc1` [Compound 10a, 2-(4-(3-chloroquinoxalin-2-yl)piperazin-1-yl)-N-phenylacetamide], in that order: 14.4 µM, 14.2 µM, 30.5 µM and 9.03 µM.
Turning to `O=C(CN1CCN(c2nc3ccccc3nc2Cl)CC1)Nc1ccc([N+](=O)[O-])cc1` [Compound 10g, 2-(4-(3-chloroquinoxalin-2-yl)piperazin-1-yl)-N-(4-nitrophenyl)acetamide], the IC50 at VEGFR-2 kinase came out at 0.332 ± 0.028 µM; in the series with MDA breast cancer cells, 10.5 µM; in series [1], 15.9 µM; with WISH normal cell line, 85 µM; with A549 lung cancer cells, 8.36 µM.
With `COc1ccc(NC(=O)CN2CCN(c3nc4ccccc4[nH]c3=O)CC2)cc1` [Compound 13b, N-(4-methoxyphenyl)-2-(4-(3-oxo-3,4-dihydroquinoxalin-2-yl)piperazin-1-yl)acetamide], the 50% inhibitory concentration (IC50) against VEGFR-2 kinase was determined as 0.471 ± 0.034 µM; in the series on MDA breast cancer cells, 14.7 µM; in the series with HepG-2 hepatoma cells, 8.83 µM; in series [1], 10.5 µM; in the series on WISH normal cell line it was 109 µM; in the series with A549 lung cancer cells, 11 µM. For the same compound, the “selectivity index to MDA” value in the series with MDA breast cancer cells is recorded as 7.40. Besides, the “selectivity index to HepG-2” value in the series on HepG-2 hepatoma cells was 12.35. Besides, the selectivity ratio at 24 h in series [2] is 10.4. In the series on A549 lung cancer cells, the “selectivity index to A549” value came out at 9.94.
`Cc1ccc(NC(=O)CN2CCN(c3nc4ccccc4[nH]c3=O)CC2)cc1` [Compound 13e, 2-(4-(3-oxo-3,4-dihydroquinoxalin-2-yl)piperazin-1-yl)-N-(p-tolyl)acetamide]: the half-maximal inhibitory concentration (IC50) stood at 18.5 µM in the series with MDA breast cancer cells, 14.3 µM in series [1], 39.6 µM in the series on WISH normal cell line and 12.6 µM in the series on A549 lung cancer cells.
